In brackets after ≈: the same amount, converted by molar mass.
Experiments:
Format in all cases: functional
Exophiala dermatitidis = experiment: Antimicrobial activity against Exophiala dermatitidis by broth microdilution method
Aspergillus ustus = experiment: Antimicrobial activity against Aspergillus ustus by broth microdilution method
Method in brief: (§1)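 Clinical mould isolates, tested by broth microdilution using the AFST-EUCAST reference method for filamentous fungi. For echinocandins, the endpoint was the minimum effective concentration: the lowest drug concentration giving aberrant hyphal growth, read with an inverted microscope.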

Ustilago = experiment: Antimicrobial activity against Ustilago spp by broth microdilution method
Fusarium oxysporum = experiment: Antimicrobial activity against Fusarium oxysporum by broth microdilution method; method in brief: as §1
Candida orthopsilosis = experiment: Antimicrobial activity against Candida orthopsilosis by broth microdilution method; conditions: Lodderomyces orthopsilosis
Method in brief: (§2)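 Clinical isolates from human patients, tested by broth microdilution using the AFST-EUCAST reference procedure for fermentative yeasts. The MIC was read per that reference method.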

Pichia kudriavzevii = experiment: Antimicrobial activity against Candida krusei by broth microdilution method; method in brief: as §2
Clavispora lusitaniae = experiment: Antimicrobial activity against Candida lusitaniae by broth microdilution method; method in brief: as §2
[1] = Antimicrobial activity against Hormographiella aspergillata by broth microdilution method; conditions: Coprinopsis cinerea
Method in brief: (§3)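 Filamentous fungus clinical isolates tested by the AFST-EUCAST reference broth microdilution method for moulds. For echinocandins, the endpoint was the minimum effective concentration: the lowest drug concentration giving aberrant hyphal growth, read with an inverted microscope.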

Rhodotorula glutinis = experiment: Antimicrobial activity against Rhodotorula glutinis by broth microdilution method
Method in brief: (§4)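 Nonfermentative yeast clinical isolates (Rhodotorula, Trichosporon) tested by broth microdilution. The EUCAST yeast recommendations were followed strictly, with one minor modification to improve growth. MIC was read as the endpoint.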

Phialemonium curvatum = experiment: Antimicrobial activity against Phialemonium curvatum by broth microdilution method; conditions: Thyridium curvatum; method in brief: as §3
Exophiala jeanselmei = experiment: Antimicrobial activity against Exophiala jeanselmei by broth microdilution method
Geotrichum candidum = experiment: Antimicrobial activity against Galactomyces geotrichum by broth microdilution method
Aspergillus glaucus = experiment: Antimicrobial activity against Aspergillus glaucus by broth microdilution method; method in brief: as §1
[2] = tested on: Cladophialophora bantiana; experiment: Antimicrobial activity against Cladophialophora bantiana by broth microdilution method; method in brief: as §1
[3] = tested on: Kazachstania pintolopesii; experiment: Antimicrobial activity against Candida pintolopesii by broth microdilution method; conditions: Arxiozyma pintolopesii; method in brief: as §2
Lewia infectoria = experiment: Antimicrobial activity against Alternaria infectoria by broth microdilution method; method in brief: as §1
[4] = tested on: Meyerozyma guilliermondii; experiment: Antimicrobial activity against Candida guilliermondii by broth microdilution method; method in brief: as §2
Beauveria bassiana = experiment: Antimicrobial activity against Beauveria bassiana by broth microdilution method; method in brief: as §1
Trichosporon ovoides = experiment: Antimicrobial activity against Trichosporon ovoides by broth microdilution method; method in brief: as §4
[5] = Antimicrobial activity against Rhizopus microsporus by broth microdilution method; method in brief: as §3
Rhodotorula mucilaginosa = experiment: Antimicrobial activity against Rhodotorula mucilaginosa by broth microdilution method; method in brief: as §4
Fusarium equiseti = experiment: Antimicrobial activity against Fusarium equiseti by broth microdilution method; method in brief: as §1
[6] = tested on: Cryptococcus deneoformans; experiment: Antimicrobial activity against Cryptococcus neoformans var. neoformans by broth microdilution method
Method in brief: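 Clinical isolates of nonfermentative yeasts, tested by broth microdilution following EUCAST recommendations. The only change from that method was a minor modification to improve growth.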

Lomentospora prolificans = experiment: Antimicrobial activity against Scedosporium prolificans by broth microdilution method; method in brief: as §3
Candida parapsilosis = experiment: Antimicrobial activity against Candida parapsilosis by broth microdilution method; conditions: Lodderomyces parapsilosis; method in brief: as §2
Rhizomucor = experiment: Antimicrobial activity against Rhizomucor spp.by broth microdilution method; method in brief: as §3
Debaryomyces hansenii = experiment: Antimicrobial activity against Candida famata by broth microdilution method; method in brief: as §2
Trichosporon inkin = experiment: Antimicrobial activity against Trichosporon inkin by broth microdilution method; method in brief: as §4
Cladosporium = experiment: Antimicrobial activity against Cladosporium spp. by broth microdilution method; method in brief: as §1
Aspergillus nidulans = experiment: Antimicrobial activity against Aspergillus nidulans by broth microdilution method; method in brief: as §1
[7] = tested on: Cunninghamella bertholletiae; experiment: Antimicrobial activity against Cunninghamella bertholletiae by broth microdilution method; method in brief: as §1
[8] = tested on: Scopulariopsis brevicaulis; experiment: Antimicrobial activity against Scopulariopsis brevicaulis by broth microdilution method; method in brief: as §3
Fusarium solani = experiment: Antimicrobial activity against Fusarium solani by broth microdilution method; method in brief: as §3
Saksenaea vasiformis = experiment: Antimicrobial activity against Saksenaea vasiformis by broth microdilution method; method in brief: as §3
Candida metapsilosis = experiment: Antimicrobial activity against Candida metapsilosis by broth microdilution method; conditions: Lodderomyces metapsilosis; method in brief: as §2
Aspergillus versicolor = experiment: Antimicrobial activity against Aspergillus versicolor by broth microdilution method; method in brief: as §1
Lichtheimia corymbifera = experiment: Antimicrobial activity against Mycocladus corymbiferus by broth microdilution method; method in brief: as §3
Rhizopus arrhizus = experiment: Antimicrobial activity against Rhizopus oryzae by broth microdilution method; method in brief: as §3
Aureobasidium pullulans = experiment: Antimicrobial activity against Aureobasidium pullulans by broth microdilution method
Hortaea werneckii = experiment: Antimicrobial activity against Hortaea werneckii by broth microdilution method
Neurospora sitophila = experiment: Antimicrobial activity against Chrysonilia sitophila by broth microdilution method; method in brief: as §1

CC[C@@H]([C@H](C)O)n1ncn(-c2ccc(N3CCN(c4ccc(OC[C@@H]5CO[C@@](Cn6cncn6)(c6ccc(F)cc6F)C5)cc4)CC3)cc2)c1=O [POSACONAZOLE] gave an MIC50 (Exophiala dermatitidis) of 0.06 µg/mL (≈ 0.0856 µM), an MIC90 (Exophiala dermatitidis) greater than 8 µg/mL and an MIC50 (Aspergillus ustus) of 0.12 µg/mL (≈ 0.171 µM). For the same molecule, the MIC90 (Aspergillus ustus) was greater than 8 µg/mL, the MIC50 (Ustilago) was 0.25 µg/mL (≈ 0.357 µM) and the MIC90 (Ustilago) was greater than 8 µg/mL. The MIC50 (Fusarium oxysporum) was 4 µg/mL (≈ 5.71 µM), the MIC90 (Fusarium oxysporum) was greater than 8 µg/mL and the MIC50 (Candida orthopsilosis) was 0.03 µg/mL (≈ 0.0428 µM). For the same molecule, the MIC90 (Candida orthopsilosis) was greater than 8 µg/mL, the MIC50 (Pichia kudriavzevii) was 0.12 µg/mL (≈ 0.171 µM) and the MIC90 (Pichia kudriavzevii) was 0.25 µg/mL (≈ 0.357 µM). The MIC50 (Clavispora lusitaniae) was 0.02 µg/mL (≈ 0.0285 µM), the MIC90 (Clavispora lusitaniae) was 0.02 µg/mL (≈ 0.0285 µM) and the MIC50 [1] was 4 µg/mL (≈ 5.71 µM). For the same molecule, the MIC90 [1] was greater than 8 µg/mL, the MIC50 (Rhodotorula glutinis) was 0.25 µg/mL (≈ 0.357 µM) and the MIC90 (Rhodotorula glutinis) was greater than 8 µg/mL. It also gave an MIC50 (Phialemonium curvatum) of 4 µg/mL (≈ 5.71 µM), an MIC90 (Phialemonium curvatum) greater than 8 µg/mL and an MIC50 (Exophiala jeanselmei) of 0.06 µg/mL (≈ 0.0856 µM). It also gave an MIC90 (Exophiala jeanselmei) greater than 8 µg/mL, an MIC50 (Geotrichum candidum) of 0.5 µg/mL (≈ 0.713 µM) and an MIC90 (Geotrichum candidum) of 0.5 µg/mL (≈ 0.713 µM). For the same molecule, the MIC50 (Aspergillus glaucus) was 0.12 µg/mL (≈ 0.171 µM), the MIC90 (Aspergillus glaucus) was greater than 8 µg/mL and the MIC50 [2] was 0.06 µg/mL (≈ 0.0856 µM). The MIC90 [2] was greater than 8 µg/mL, the MIC50 [3] was 0.03 µg/mL (≈ 0.0428 µM) and the MIC90 [3] was greater than 8 µg/mL. The MIC50 (Lewia infectoria) was 0.5 µg/mL (≈ 0.713 µM), the MIC90 (Lewia infectoria) was greater than 8 µg/mL and the MIC50 [4] was 0.12 µg/mL (≈ 0.171 µM). It also gave an MIC90 [4] greater than 8 µg/mL, an MIC50 (Beauveria bassiana) of 4 µg/mL (≈ 5.71 µM) and an MIC90 (Beauveria bassiana) greater than 8 µg/mL. The MIC50 (Trichosporon ovoides) was 0.25 µg/mL (≈ 0.357 µM), the MIC90 (Trichosporon ovoides) was greater than 8 µg/mL and the MIC50 [5] was 4 µg/mL (≈ 5.71 µM). It also gave an MIC90 [5] greater than 8 µg/mL, an MIC50 (Rhodotorula mucilaginosa) of 2 µg/mL (≈ 2.85 µM) and an MIC90 (Rhodotorula mucilaginosa) greater than 8 µg/mL. The MIC50 (Fusarium equiseti) was 4 µg/mL (≈ 5.71 µM), the MIC90 (Fusarium equiseti) was greater than 8 µg/mL and the MIC50 [6] was 0.12 µg/mL (≈ 0.171 µM). It also gave an MIC90 [6] of 0.5 µg/mL (≈ 0.713 µM), an MIC50 (Lomentospora prolificans) greater than 8 µg/mL and an MIC90 (Lomentospora prolificans) greater than 8 µg/mL. For the same molecule, the MIC50 (Candida parapsilosis) was 0.02 µg/mL (≈ 0.0285 µM), the MIC90 (Candida parapsilosis) was 0.03 µg/mL (≈ 0.0428 µM) and the MIC50 (Rhizomucor) was 4 µg/mL (≈ 5.71 µM). For the same molecule, the MIC90 (Rhizomucor) was greater than 8 µg/mL, the MIC50 (Debaryomyces hansenii) was 0.03 µg/mL (≈ 0.0428 µM) and the MIC90 (Debaryomyces hansenii) was greater than 8 µg/mL. It also gave an MIC50 (Trichosporon inkin) of 0.06 µg/mL (≈ 0.0856 µM), an MIC90 (Trichosporon inkin) of 0.12 µg/mL (≈ 0.171 µM) and an MIC50 (Cladosporium) of 0.06 µg/mL (≈ 0.0856 µM). For the same molecule, the MIC90 (Cladosporium) was greater than 8 µg/mL, the MIC50 (Aspergillus nidulans) was 0.06 µg/mL (≈ 0.0856 µM) and the MIC90 (Aspergillus nidulans) was 0.25 µg/mL (≈ 0.357 µM). For the same molecule, the MIC50 [7] was 4 µg/mL (≈ 5.71 µM), the MIC90 [7] was greater than 8 µg/mL and the MIC50 [8] was 4 µg/mL (≈ 5.71 µM). For the same molecule, the MIC90 [8] was greater than 8 µg/mL, the MIC50 (Fusarium solani) was greater than 8 µg/mL and the MIC90 (Fusarium solani) was greater than 8 µg/mL. For the same molecule, the MIC50 (Saksenaea vasiformis) was 4 µg/mL (≈ 5.71 µM), the MIC90 (Saksenaea vasiformis) was greater than 8 µg/mL and the MIC50 (Candida metapsilosis) was 0.03 µg/mL (≈ 0.0428 µM). It also gave an MIC90 (Candida metapsilosis) greater than 8 µg/mL, an MIC50 (Aspergillus versicolor) of 0.25 µg/mL (≈ 0.357 µM) and an MIC90 (Aspergillus versicolor) of 0.5 µg/mL (≈ 0.713 µM). It also gave an MIC50 (Lichtheimia corymbifera) of 0.5 µg/mL (≈ 0.713 µM), an MIC90 (Lichtheimia corymbifera) greater than 8 µg/mL and an MIC50 (Rhizopus arrhizus) of 2 µg/mL (≈ 2.85 µM). It also gave an MIC90 (Rhizopus arrhizus) greater than 8 µg/mL, an MIC50 (Aureobasidium pullulans) of 0.06 µg/mL (≈ 0.0856 µM) and an MIC90 (Aureobasidium pullulans) greater than 8 µg/mL. It also gave an MIC50 (Hortaea werneckii) of 0.06 µg/mL (≈ 0.0856 µM), an MIC90 (Hortaea werneckii) greater than 8 µg/mL and an MIC50 (Neurospora sitophila) of 4 µg/mL (≈ 5.71 µM). For the same molecule, the MIC90 (Neurospora sitophila) was greater than 8 µg/mL.
